Assays:
Aurora kinase A [1] = target: Aurora kinase A (Homo sapiens, UniProt O14965, L215R); assay: Inhibition of autophosphorylation of aurora-A L215R mutant at T288 in human HCT116 cells after 2 hrs; type: cell-based, HCT-116
Procedure, shortened: (§1)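 Cells transfected with N-terminal Myc-tagged Aurora-A (wild type or T217E, L215R or R220K mutant, made by Quikchange mutagenesis), then exposed to a range of inhibitor concentrations for 2 h. Lysed in LDS sample buffer, sonicated, boiled, run on LDS-PAGE and blotted to nitrocellulose. Probed with anti-P-T288 (Aurora-A autophosphorylation) and anti-P-histone H3 S10 (Aurora-B substrate) antibodies. Blots quantified and IC50 fitted.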

Aurora kinase A [2] = target: T1, Aurora kinase A (Homo sapiens, UniProt O14965, T217E); assay: Inhibition of autophosphorylation of aurora-A T217E mutant at T288 in human HCT116 cells after 2 hrs; type: cell-based, HCT-116; procedure, shortened: as §1
T1 sequence (O14965 whole entry I57V/T217E): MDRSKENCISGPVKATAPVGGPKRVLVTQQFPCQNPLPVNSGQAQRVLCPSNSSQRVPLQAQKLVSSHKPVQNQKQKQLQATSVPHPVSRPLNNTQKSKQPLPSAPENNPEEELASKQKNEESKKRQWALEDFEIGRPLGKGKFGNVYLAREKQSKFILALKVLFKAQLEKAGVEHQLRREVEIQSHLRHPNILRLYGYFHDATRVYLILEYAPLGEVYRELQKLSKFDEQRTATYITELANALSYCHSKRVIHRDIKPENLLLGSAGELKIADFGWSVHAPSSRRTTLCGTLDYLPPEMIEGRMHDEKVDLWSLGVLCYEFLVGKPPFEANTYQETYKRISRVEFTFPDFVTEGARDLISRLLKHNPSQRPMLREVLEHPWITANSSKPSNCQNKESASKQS

Aurora kinase A [3] = target: T2, Aurora kinase A (Homo sapiens, UniProt O14965); assay: Inhibition of autophosphorylation of N-terminal Myc tagged wild type aurora-A at T288 in human HCT116 cells after 2 hrs; type: cell-based, HCT-116; procedure, shortened: as §1
T2 sequence (O14965 whole entry): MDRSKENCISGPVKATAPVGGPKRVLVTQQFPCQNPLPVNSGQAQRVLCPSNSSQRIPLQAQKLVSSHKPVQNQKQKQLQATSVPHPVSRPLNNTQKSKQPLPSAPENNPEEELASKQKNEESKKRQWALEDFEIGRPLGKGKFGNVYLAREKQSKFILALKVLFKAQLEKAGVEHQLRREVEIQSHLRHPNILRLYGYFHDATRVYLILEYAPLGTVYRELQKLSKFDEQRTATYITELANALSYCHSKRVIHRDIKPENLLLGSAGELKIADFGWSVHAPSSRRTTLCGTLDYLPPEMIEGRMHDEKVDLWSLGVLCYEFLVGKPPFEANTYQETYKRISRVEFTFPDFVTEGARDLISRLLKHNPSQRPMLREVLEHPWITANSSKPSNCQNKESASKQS

Aurora kinase A [4] = target: T1, Aurora kinase A; assay: Inhibition of autophosphorylation of aurora-A T217E mutant at T288 in human HeLa cells after 2 hrs; type: cell-based; procedure, shortened: as §1
Mus musculus = assay: Volume of distribution in Balb/C mouse at 5 mg/kg, iv and po; type: ADME, organism-based; parameters: dose 5 mg/kg, route oral; conditions: in vivo
Procedure, shortened: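 Female Balb/C mice given 5 mg/kg po or iv in 10% DMSO/5% Tween 20 in saline. Terminal cardiac-puncture plasma taken at 5, 15, 30 min and 1, 2, 4, 6, 24 h. Methanol precipitation with olomoucine internal standard. Analysis by LC/MS (ESI+ MRM).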

[5] = Metabolic stability in CD1 mouse liver microsomes at 10 uM after 30 mins; type: ADME, Microsome
Procedure, shortened: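 Compound at 10 μM incubated with male CD1 mouse liver microsomes (1 mg/mL protein) plus NADPH 1 mM, UDPGA 2.5 mM and MgCl2 3 mM in 10 mM PBS at 37 °C, for 0 and 30 min. Controls omit cofactors. Percent remaining measured by LC/MS.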

[6] = Antiproliferative activity against human MV411 cells; type: functional; conditions: MV4-11
HCT-116 = assay: Antiproliferative activity against human HCT116 cells; type: functional
[7] = target: Vascular endothelial growth factor receptor 1 (Homo sapiens) (UniProt P17948); assay: Inhibition of VEGFR1 (unknown origin) at 1 uM
Sequence of Vascular endothelial growth factor receptor 1 (Homo sapiens) (P17948 whole entry): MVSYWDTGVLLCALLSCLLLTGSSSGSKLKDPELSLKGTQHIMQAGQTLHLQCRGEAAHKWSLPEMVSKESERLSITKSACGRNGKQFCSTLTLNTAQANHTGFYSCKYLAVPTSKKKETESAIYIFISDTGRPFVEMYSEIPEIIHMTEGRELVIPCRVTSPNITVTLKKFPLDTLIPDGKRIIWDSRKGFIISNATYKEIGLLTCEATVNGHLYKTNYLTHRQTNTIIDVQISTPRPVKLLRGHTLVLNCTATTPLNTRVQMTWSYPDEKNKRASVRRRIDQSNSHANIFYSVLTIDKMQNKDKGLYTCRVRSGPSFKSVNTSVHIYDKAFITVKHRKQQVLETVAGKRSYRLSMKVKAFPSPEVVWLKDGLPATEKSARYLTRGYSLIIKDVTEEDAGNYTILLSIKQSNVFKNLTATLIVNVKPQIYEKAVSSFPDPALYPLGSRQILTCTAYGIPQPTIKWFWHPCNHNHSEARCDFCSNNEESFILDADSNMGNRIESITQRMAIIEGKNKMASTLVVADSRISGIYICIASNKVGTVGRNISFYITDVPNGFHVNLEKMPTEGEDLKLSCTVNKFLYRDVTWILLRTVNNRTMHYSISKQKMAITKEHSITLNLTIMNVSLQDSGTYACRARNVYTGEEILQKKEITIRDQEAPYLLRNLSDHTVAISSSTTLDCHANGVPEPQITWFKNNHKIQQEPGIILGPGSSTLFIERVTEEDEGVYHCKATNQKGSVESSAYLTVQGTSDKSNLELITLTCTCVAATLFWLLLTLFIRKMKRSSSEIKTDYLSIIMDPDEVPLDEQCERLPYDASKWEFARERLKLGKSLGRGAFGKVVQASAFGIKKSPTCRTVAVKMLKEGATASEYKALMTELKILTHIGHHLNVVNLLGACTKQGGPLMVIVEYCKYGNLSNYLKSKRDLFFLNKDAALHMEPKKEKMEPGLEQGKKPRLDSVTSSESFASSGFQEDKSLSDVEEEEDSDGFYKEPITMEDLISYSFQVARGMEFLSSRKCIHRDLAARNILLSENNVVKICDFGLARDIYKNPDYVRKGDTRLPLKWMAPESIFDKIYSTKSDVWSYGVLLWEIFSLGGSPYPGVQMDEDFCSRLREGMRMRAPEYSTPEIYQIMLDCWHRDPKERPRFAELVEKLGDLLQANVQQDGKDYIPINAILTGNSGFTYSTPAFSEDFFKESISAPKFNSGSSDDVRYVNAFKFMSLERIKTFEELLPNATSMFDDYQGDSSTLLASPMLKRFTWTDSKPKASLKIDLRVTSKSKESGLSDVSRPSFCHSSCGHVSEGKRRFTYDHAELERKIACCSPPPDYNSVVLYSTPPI
Procedure, shortened: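 110-kinase panel profiling, compounds tested at 1 μM, read as percent inhibition.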

Aurora kinase B [8] = target: T3, Aurora kinase B (Homo sapiens, UniProt Q96GD4); assay: Inhibition of N-terminal Myc tagged aurora-B-mediated histone H3 phosphorylation at S10 in human HCT116 cells after 2 hrs; type: cell-based, HCT-116; procedure, shortened: as §1
T3 sequence (Q96GD4 whole entry): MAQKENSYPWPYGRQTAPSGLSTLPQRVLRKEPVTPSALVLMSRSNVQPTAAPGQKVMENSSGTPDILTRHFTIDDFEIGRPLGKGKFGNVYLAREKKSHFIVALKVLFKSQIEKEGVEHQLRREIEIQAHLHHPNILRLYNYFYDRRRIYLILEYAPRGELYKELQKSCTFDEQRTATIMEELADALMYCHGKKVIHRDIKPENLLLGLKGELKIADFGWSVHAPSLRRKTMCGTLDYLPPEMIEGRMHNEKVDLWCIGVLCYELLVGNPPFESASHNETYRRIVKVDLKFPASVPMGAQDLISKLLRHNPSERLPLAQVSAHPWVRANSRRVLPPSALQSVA

Aurora kinase A [9] = target: T2, Aurora kinase A; assay: Inhibition of autophosphorylation of N-terminal Myc tagged aurora-A at T288 in human HCT116 cells after 2 hrs; type: cell-based, HCT-116
Procedure, shortened: (§2)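 Cells transfected with Myc-tagged Aurora-A (wild type or T217E, L215R, R220K mutants) and treated with inhibitor concentrations for 2 h. Lysed in LDS buffer; SDS-type PAGE and western blot. Blots probed for P-T288 (Aurora-A autophosphorylation) and phospho-histone H3 S10 (Aurora-B substrate). Blots quantified; IC50 derived; ratio taken as H3 IC50 over T288 IC50.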

HeLa = assay: Selectivity ratio of IC50 for aurora-B-mediated histone H3 phosphorylation at S10 in human HeLa cells to IC50 for autophosphorylation of N-terminal Myc tagged aurora-A at T288 in human HeLa cells; type: cell-based; procedure, shortened: as §2
Aurora kinase B [10] = target: T3, Aurora kinase B; assay: Inhibition of N-terminal Myc tagged aurora-B-mediated histone H3 phosphorylation at S10 in human HeLa cells after 2 hrs; type: cell-based; procedure, shortened: as §2
Aurora kinase A [11] = target: T2, Aurora kinase A; assay: Inhibition of autophosphorylation of N-terminal Myc tagged aurora-A at T288 in human HeLa cells after 2 hrs; type: cell-based; procedure, shortened: as §2
Aurora kinase B [12] = target: T3, Aurora kinase B; assay: Inhibition of full-length aurora-B (unknown origin) using 5FAMLRRASLG-CONH2 as substrate after 60 mins
Procedure, shortened: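 Full-length Aurora-B/INCENP complex (1 nM) incubated with 1.5 μM 5FAM-LRRASLG-CONH2 peptide and 15 μM ATP in Tris pH 7.4 buffer with NaCl, MgCl2, DTT, Tween 20. Runs 60 min at room temperature, then EDTA stop. Microfluidic mobility-shift readout of percent conversion. Duplicate 8-point curves, 0.25 pM–200 μM final. IC50 by four-parameter logistic fit.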

Aurora kinase A [13] = target: T2, Aurora kinase A; assay: Inhibition of N-terminal HIS-tagged aurora-A (unknown origin) using 5FAM-LRRASLG-CONH2 as substrate after 60 mins
Procedure, shortened: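 Aurora-A (5 nM N-terminal His-tagged) incubated with 1.5 μM 5FAM-LRRASLG-CONH2 peptide and 20 μM ATP in 50 mM Tris pH 7.4, 200 mM NaCl, 5 mM MgCl2, 2 mM DTT, 0.1% Tween 20. Runs 60 min at room temperature; EDTA stop. Microfluidic separation of product from substrate. Duplicate 8-point curves, 0.25 pM–200 μM final, 1–2% DMSO. IC50 from four-parameter logistic fit.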

[14] = Metabolic stability in human liver microsomes at 10 uM after 30 mins; type: ADME
Procedure, shortened: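 Mixed-gender pooled human liver microsomes (1 mg/mL) incubated with compound at 10 μM plus NADPH 1 mM, UDPGA 2.5 mM and MgCl2 3 mM in 10 mM PBS at 37 °C, for 0 and 30 min. Cofactor-free controls included. Percent remaining measured by LC/MS.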

[15] = target: Glycogen synthase kinase-3 beta (Homo sapiens) (UniProt P49841); conditions: 1 uM
Sequence of Glycogen synthase kinase-3 beta (Homo sapiens) (P49841 whole entry, looked up): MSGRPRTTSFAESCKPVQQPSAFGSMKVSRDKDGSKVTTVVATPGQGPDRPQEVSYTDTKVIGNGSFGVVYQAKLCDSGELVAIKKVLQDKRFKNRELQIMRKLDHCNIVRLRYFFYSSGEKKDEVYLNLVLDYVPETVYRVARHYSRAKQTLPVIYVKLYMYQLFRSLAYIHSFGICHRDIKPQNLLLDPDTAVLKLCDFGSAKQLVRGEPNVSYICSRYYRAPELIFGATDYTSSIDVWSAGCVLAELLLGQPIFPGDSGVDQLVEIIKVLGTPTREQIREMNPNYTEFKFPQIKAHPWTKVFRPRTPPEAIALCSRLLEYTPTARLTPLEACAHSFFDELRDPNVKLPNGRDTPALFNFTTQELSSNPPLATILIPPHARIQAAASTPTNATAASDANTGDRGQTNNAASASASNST

[16] = target: T4, Aurora kinase A (Homo sapiens) (UniProt O14965); conditions: 1 uM
T4 sequence (whole entry): T2 sequence (O14965 whole entry)

Sequence of Aurora kinase A (Homo sapiens, UniProt O14965, L215R) (O14965 whole entry I57V/L215R): as the sequence (O14965 whole entry I57V/T217E) above, with L215R, E217T counted along it

Cc1nn(C)cc1-c1nc2c(Oc3ccc(C(=O)Nc4ccccc4)cc3)c(Cl)cnc2[nH]1
IC50 (Aurora kinase A [1]): 27 nM | IC50 (Aurora kinase A [2]): 960 nM | IC50 (Aurora kinase A [3]): 29 nM | IC50 (Aurora kinase A [4]): 4110 nM | Vd (Mus musculus): 1.8 L/kg | metabolized at 0.5 h, 10 µM [5]: 22% | GI50 [6]: 299 nM | GI50 (HCT-116): 2300 nM | inhibition [7]: > 80% | IC50 (Aurora kinase B [8]): 24600 nM | IC50 (Aurora kinase A [9]): 65 nM | Ratio IC50 (HeLa): 480 | IC50 (Aurora kinase B [10]): 76800 nM | IC50 (Aurora kinase A [11]): 160 nM | IC50 (Aurora kinase B [12]): 12700 nM | IC50 (Aurora kinase A [13]): 67 nM | metabolized at 0.5 h, 10 µM [14]: 9% | inhibition [15]: > 80% | inhibition [16]: > 80%

— ChEMBL document CHEMBL3085696, “Aurora isoform selectivity: design and synthesis of imidazo[4,5-b]pyridine derivatives as highly selective inhibitors of Aurora-A kinase in cells” (J Med Chem, 2013)
